Hits are enriched below; roughly 1.4% of the tested compounds scored in any of these assays.
Fh CTSL1 inh = blocks F. hepatica cathepsin L1 in PFM18AAP counter-screen; inhibition, % at 5.96 µM; recombinant F. hepatica cathepsin L1, Z-Leu-Arg-MCA fluorescence; AID 1906; 300,000 compounds, 0.49% hits;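 active = inhibition above the mean of all tested compounds plus 3 SD, set per screening campaign, cut at about 17% in these data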;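 also: 0% = plate median of test compound wells and 100% = 1 µM Z-Phe-Ala-diazomethylketone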
ZTA DNA inh = blocks Epstein-Barr virus ZTA, an EBNA-1 counter-screen | P03206 | ZTA-DNA binding, fluorescence polarization | inhibition, % at 11 µM | 320,000 compounds, 0.15% hits; in the data active = inhibition above about 33%
Target sequence (P03206 whole entry, looked up): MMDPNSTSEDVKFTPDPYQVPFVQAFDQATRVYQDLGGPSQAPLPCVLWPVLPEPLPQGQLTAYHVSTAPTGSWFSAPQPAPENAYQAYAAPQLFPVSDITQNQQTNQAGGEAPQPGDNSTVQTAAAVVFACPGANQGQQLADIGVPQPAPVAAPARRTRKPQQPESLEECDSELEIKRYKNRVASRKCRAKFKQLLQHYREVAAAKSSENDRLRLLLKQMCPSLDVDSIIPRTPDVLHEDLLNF
EBNA-1 inhibitor = blocks EBNA-1 binding to DNA; EBNA-1 DNA binding, fluorescence polarization; inhibition, % at 14.8 µM; 300,000 compounds, 0.34% hits; AID 1950; in the data active = inhibition above about 28%
NS3 helicase inh = inhibitors of Hepatitis C virus NS3 helicase; NS3 helicase DNA unwinding, Cy5 molecular beacon fluorescence; inhibition, % at 10.9 µM; 290,000 compounds, 0.56% hits;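 active = inhibition above the mean of all tested compounds plus 3 SD, set per campaign, cut at about 35% in these data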;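 also: 0% = DMSO wells and 100% = thioflavine S control wells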
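System: NS3 helicase fragment of HCV / Schedule: 1 h at 25 °C / Control set: DMSO alone as 0% and 110 µM thioflavine S as 100% / Reagent: Cy5/quencher beacon DNA duplex and ATP to start / Technique: Cy5 fluorescence / Replication: singlicate / Evaluation: % inhibition of end-to-start signal ratio versus controls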
Active calls of the source: *; . = no result shown.

SMILES	Fh CTSL1 inh	ZTA DNA inh	EBNA-1 inhibitor	NS3 helicase inh
O=C(Oc1ccc(OC(=O)c2ccco2)c(S(=O)(=O)c2ccc(Cl)cc2)c1)c1ccco1	-3	-17	4	-2
COC(=O)Cn1c(=O)c2c(n(Cc3ccccc3)c1=O)N/C(=C/c1ccc(OC)cc1)C2=O	6	-19	-9	9
Cc1nnc(SCc2ccccc2Cl)n(N)c1=O	0	2	-4	-2
Cc1ccc(C)n1-c1ccc(C(=O)O)cc1	-5	50*	-8	30
COc1cccc(CNC(=O)Cn2nc(-c3ccc(Cl)cc3)ccc2=O)c1	0	3	-2	6
CSc1nc(N(C)CCO)c2sc3nc(-c4ccco4)c4c(c3c2n1)CCC4	22*	8	15	19
COC(=O)CN(C#N)c1nc(NC(C)C)nc(NC(C)C)n1	69*	11	-6	0
COc1ccc(-c2csc(NC(=S)NC(=O)c3cccs3)n2)cc1OC	.	.	.	-6
CCOC(=O)Cc1csc(NC(=O)CSc2nc3sc(C(=O)O)c(C)c3c(=O)[nH]2)n1	1	-14	-1	-4
COc1ccc(-c2cc(C(=O)Nc3cc(S(N)(=O)=O)ccc3C)c3ccccc3n2)cc1OC	22*	0	8	.
Cc1ccccc1OCCNC(=O)/C=C/c1ccc([N+](=O)[O-])cc1	-1	15	3	-5
CC[C@@H](C)[C@H](NC(=O)OC(C)(C)C)c1nnc(S(=O)(=O)Cc2cc(C)ccc2C)o1	76*	0	-4	-14
CCCC(=O)Nc1cc(C)c(NC(=O)C23CC4CC(CC(C4)C2)C3)cn1	-4	-19	-7	3
CCN(CC)C(=O)c1cnn(-c2ccccc2)c1NC(=O)c1cccc(F)c1	1	-14	-6	4
O=C(c1cccc(Br)c1)N1CCN(c2ccc(N3CCOCC3)nn2)CC1	18*	5	-10	.
O=C(CCl)Nc1cccc(Oc2ccccc2)c1	43*	8	-14	-2
COc1cc(Br)c(CC(=O)O)cc1OC	2	-8	-3	.
CC(C)C[C@H](N)c1nnc(S(=O)(=O)Cc2cccc(F)c2)o1	72*	-7	4	-6
CC(OC(=O)CNC(=O)c1ccc(Br)cc1)C(=O)NC1CCCCC1C (centres undefined)	.	-6	.	.
CC(C)Cn1cnc2c1c(=O)n(CC(=O)O)c(=O)n2Cc1ccccc1	1	10	7	-9
O=C(CC(c1ccco1)C1CCCCC1=O)c1ccccc1 (centres undefined)	52*	17	9	4
COc1ccccc1C(=O)NC1CC2CCC(C1)N2Cc1ccccc1 (centres undefined)	-1	-20	-2	-1
Cn1c(CNC(=O)CCNC(=O)c2cccc(Br)c2)cc(=O)n(C)c1=O	36*	-17	7	18
COc1cc2c(cc1NC(=O)COC(=O)CNC(=O)c1ccccc1)oc1ccccc12	24*	-4	0	-9
O=C(NCCC1=CCCCC1)Nc1ccc2nsnc2c1	24*	-5	8	-2
SMILES	Fh CTSL1 inh	ZTA DNA inh	EBNA-1 inhibitor	NS3 helicase inh
COC(=O)C(C)N(C#N)c1nc(NC(C)C)nc(SC)n1 (centres undefined)	32*	8	12	6
O=C1C(Cl)=C(N2CCOCC2)C(=O)N1c1ccccc1Cl	17	-2	5	5
C=CCn1c(SCC(=O)Nc2cccc(C(=O)OC)c2)nnc1C(C)NC(=O)c1cccs1 (centres undefined)	-2	-2	2	-4
O=C(CN1CCOCC1)Nc1ccccc1F	4	12	4	9
CC(=O)c1cccc(N2Cc3ccccc3C2=NC(=O)CCl)c1	77*	-6	2	1
COc1ccc2[nH]c(=O)c(CN(Cc3nnnn3Cc3ccco3)C3CCCCC3)cc2c1	10	3	-9	42*
CCCCC/C=C\C[C@H](O)/C=C/c1cccc(C[C@H](O)CCCCO)n1	41*	11	-3	6
NC(=S)N/N=C/c1cn(-c2ccccc2)nc1-c1cccnc1	25*	7	3	3
O=C(NC1CCCN(Cc2ccc(Cl)cc2)C1)c1c(F)ccc(F)c1F (centres undefined)	64*	2	8	-8
O=C(CSc1nnc(-c2ccco2)c(-c2ccco2)n1)Nc1ccccc1	16	20	1	24
O=C(NC(=S)NCc1ccco1)c1ccccc1[N+](=O)[O-]	2	5	8	-4
CCN(CC)C(=O)C1=C(C)NC(=O)NC1c1ccccc1F (centres undefined)	-1	0	10	9
COc1cc(/C=N/NC(=O)c2cc(-c3ccco3)nc3ccccc23)cc(OC)c1O	3	3	-11	5
COc1cccc(NC(=O)COC(=O)/C=C/c2ccc(Cl)cc2Cl)c1	-4	9	39*	-4
CC(C)CCNC(=O)c1ccc(CSCc2cccc(F)c2)o1	3	0	10	-6
CCC(=O)Nc1ccc(C(=O)NNC(=O)Cc2ccccc2)cc1	4	-23	-12	1
O=C(N/N=C/c1c(O)ccc2ccccc12)c1ccc[n+](CCO)c1	20*	5	-8	-14
O=C(Nc1cccc(C(F)(F)F)c1)c1cc[n+]([O-])cc1	2	-3	-5	-2
Cc1n[nH]c(=S)c2nn(-c3ccccc3)c(C)c12	.	.	.	2
O=c1c(=Nc2ccccc2O)c(=O)c2ccccc12	33*	-13	6	6
CCN(CC)CCN1C(=O)C(O)=C(C(=O)c2cc3ccccc3o2)C1c1cccnc1 (centres undefined)	1	-10	2	-1
Cc1ccc(C2=NN(C(=O)CCl)C(c3cccs3)C2)o1 (centres undefined)	18*	-8	1	7
CN(c1ccc(C(=O)Nc2ccc3c(c2)OCO3)cc1)S(C)(=O)=O	17*	-9	-8	-1
O=C(NCCc1ccccc1)c1cccc([N+](=O)[O-])c1	1	17	-6	1
CC(=O)c1cccc(NC(=S)NCCC2=CCCCC2)c1	1	0	-8	-3
SMILES	Fh CTSL1 inh	ZTA DNA inh	EBNA-1 inhibitor	NS3 helicase inh
O=C(N/N=C/c1cccc(F)c1)c1cc(-c2ccco2)nc2ccccc12	-4	-4	10	40*
N#Cc1c(NCCCO)nc(-c2ccco2)c2c1CCCC2	18*	9	-6	6
OCCOCCn1c(CCNc2nc(-c3ccc(Cl)cc3)cs2)nc2cc(Cl)c(Cl)cc21	0	-9	-9	.
COc1ccc(OC)c(-c2cc(C(=O)NCc3ccc(Cl)cc3)no2)c1	2	21	30*	1
Cc1c(NC(=O)C2CC(c3cccc(Br)c3)=NO2)c(=O)n(-c2ccccc2)n1C (centres undefined)	17*	-2	3	-6
Cc1cc(N2CCCCCC2)nc2ccccc12	20*	-29	-5	-4
Cc1onc(-c2ccccc2Cl)c1C(=O)Nc1sc2c(c1C#N)CCC2	1	16	9	-8

Screening data deposited in PubChem by The Scripps Research Institute Molecular Screening Center.
